Measurements from paper PMC10825549 (JID Innovations, 2023).
Entries after “also recorded” stand apart in the source; their conditions may differ.

Tests used:
[1] = Metabolic stability in liver microsomes; assay type: in vitro ADME; conditions: dog
Outline: (§1)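 Test compound from 1 mM DMSO solution preincubated 5 min with dog, human, monkey, rat or minipig liver microsomes. NADPH (10 mM) then added. Reactions stopped at 0, 5, 15 and 30 min with 0.05% formic acid in acetonitrile containing loperamide internal standard. Supernatants analysed by LC-MS/MS; n = 1 per microsome species.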

minipig [2] = assay: 7-day minipig study: dermal tolerability; assay type: in vivo; conditions: 2% solution applied to the skin for 7 consecutive days
Outline: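 Each minipig (1 male, 1 female) received topical test compound and matching placebo formulations once daily on designated skin areas. Animals were checked daily for clinical signs. Application sites were scored for dermal irritation by a modified Draize procedure.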

Jak1/2 = assay: Inhibition of IFN-γ-induced STAT phosphorylation in PBMCs; assay type: cell-based; conditions: Homo sapiens, PBMC, read-out: IC50 Mean ± SD
Outline: (§2)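 Ficoll-isolated human PBMCs, cryopreserved, thawed into RPMI/10% heat-inactivated FBS assay medium, 200,000 cells/well. Serially diluted test compound (final 20 μM to 2 × 10−6 μM) or 0.1% DMSO vehicle preincubated 1 h at 37 °C. Cytokine then added for 5–10 min, followed by 30 min shaking at 4 °C and lysis. Phospho-STAT5/STAT4 by MSD immunoassay, phospho-STAT1 by ELISA. IC50 reported as mean ± SD.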

[3] = tested on: moderate or severe atopic dermatitis; assay: Phase 2a study ATI-1777-AD-201: efficacy; assay type: in vivo, human
Outline: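 Randomized 1:1, double-blind, vehicle-controlled, 14 US sites; stratified by severity. Adults 18–65 with moderate/severe AD (IGA 3–4, 3–20% BSA). Up to 8 ml 2.0% w/w solution or vehicle applied twice daily for 28 days, 2-week follow-up. mEASI, IGA, BSA assessed days 8, 15, 28; PP-NRS tracked. MMRM, 1-sided tests, full analysis set (23 vs 25).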

[4] = Metabolic stability in liver microsomes; assay type: in vitro ADME; conditions: minipig
Outline: as §1

MKNK1/MNK1 = MKNK1/MNK1 (Homo sapiens, UniProt Q9BUB5); assay: IC50 for kinases of potential cross-over; assay type: biochemical
MKNK1/MNK1, sequence (Q9BUB5 whole entry): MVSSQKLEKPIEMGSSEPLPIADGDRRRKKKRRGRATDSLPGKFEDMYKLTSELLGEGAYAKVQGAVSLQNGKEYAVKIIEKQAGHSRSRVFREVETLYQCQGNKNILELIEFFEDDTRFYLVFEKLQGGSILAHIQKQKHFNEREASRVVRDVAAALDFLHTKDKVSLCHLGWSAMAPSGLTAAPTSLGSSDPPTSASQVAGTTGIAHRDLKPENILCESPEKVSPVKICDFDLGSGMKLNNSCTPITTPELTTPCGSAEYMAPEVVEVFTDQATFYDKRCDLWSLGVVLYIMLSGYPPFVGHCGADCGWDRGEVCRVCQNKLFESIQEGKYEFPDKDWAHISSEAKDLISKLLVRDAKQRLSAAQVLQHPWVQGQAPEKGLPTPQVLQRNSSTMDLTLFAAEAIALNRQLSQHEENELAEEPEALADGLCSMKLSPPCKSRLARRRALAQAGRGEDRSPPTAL

[5] = Metabolic stability in liver microsomes; assay type: in vitro ADME; conditions: mouse
TXK = TXK (Homo sapiens, UniProt P42681); assay: IC50 for kinases of potential cross-over; assay type: biochemical
TXK, sequence (P42681 whole entry): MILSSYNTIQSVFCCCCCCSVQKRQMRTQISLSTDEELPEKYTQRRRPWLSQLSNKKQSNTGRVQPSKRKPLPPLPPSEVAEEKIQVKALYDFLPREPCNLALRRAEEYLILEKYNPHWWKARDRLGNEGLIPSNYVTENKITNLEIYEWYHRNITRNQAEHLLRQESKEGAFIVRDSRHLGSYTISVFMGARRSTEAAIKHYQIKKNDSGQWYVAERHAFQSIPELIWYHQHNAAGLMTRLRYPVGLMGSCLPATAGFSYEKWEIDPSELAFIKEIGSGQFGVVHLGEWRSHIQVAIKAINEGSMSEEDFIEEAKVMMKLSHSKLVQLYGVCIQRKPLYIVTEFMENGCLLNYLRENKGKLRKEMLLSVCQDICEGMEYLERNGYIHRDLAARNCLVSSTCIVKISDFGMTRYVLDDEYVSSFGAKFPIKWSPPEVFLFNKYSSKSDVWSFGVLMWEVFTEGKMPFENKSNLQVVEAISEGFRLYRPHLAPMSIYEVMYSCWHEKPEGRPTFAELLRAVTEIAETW

LRRK2 = LRRK2 (Homo sapiens, UniProt Q5S007); assay: IC50 for kinases of potential cross-over; assay type: biochemical
LRRK2, sequence (Q5S007 whole entry): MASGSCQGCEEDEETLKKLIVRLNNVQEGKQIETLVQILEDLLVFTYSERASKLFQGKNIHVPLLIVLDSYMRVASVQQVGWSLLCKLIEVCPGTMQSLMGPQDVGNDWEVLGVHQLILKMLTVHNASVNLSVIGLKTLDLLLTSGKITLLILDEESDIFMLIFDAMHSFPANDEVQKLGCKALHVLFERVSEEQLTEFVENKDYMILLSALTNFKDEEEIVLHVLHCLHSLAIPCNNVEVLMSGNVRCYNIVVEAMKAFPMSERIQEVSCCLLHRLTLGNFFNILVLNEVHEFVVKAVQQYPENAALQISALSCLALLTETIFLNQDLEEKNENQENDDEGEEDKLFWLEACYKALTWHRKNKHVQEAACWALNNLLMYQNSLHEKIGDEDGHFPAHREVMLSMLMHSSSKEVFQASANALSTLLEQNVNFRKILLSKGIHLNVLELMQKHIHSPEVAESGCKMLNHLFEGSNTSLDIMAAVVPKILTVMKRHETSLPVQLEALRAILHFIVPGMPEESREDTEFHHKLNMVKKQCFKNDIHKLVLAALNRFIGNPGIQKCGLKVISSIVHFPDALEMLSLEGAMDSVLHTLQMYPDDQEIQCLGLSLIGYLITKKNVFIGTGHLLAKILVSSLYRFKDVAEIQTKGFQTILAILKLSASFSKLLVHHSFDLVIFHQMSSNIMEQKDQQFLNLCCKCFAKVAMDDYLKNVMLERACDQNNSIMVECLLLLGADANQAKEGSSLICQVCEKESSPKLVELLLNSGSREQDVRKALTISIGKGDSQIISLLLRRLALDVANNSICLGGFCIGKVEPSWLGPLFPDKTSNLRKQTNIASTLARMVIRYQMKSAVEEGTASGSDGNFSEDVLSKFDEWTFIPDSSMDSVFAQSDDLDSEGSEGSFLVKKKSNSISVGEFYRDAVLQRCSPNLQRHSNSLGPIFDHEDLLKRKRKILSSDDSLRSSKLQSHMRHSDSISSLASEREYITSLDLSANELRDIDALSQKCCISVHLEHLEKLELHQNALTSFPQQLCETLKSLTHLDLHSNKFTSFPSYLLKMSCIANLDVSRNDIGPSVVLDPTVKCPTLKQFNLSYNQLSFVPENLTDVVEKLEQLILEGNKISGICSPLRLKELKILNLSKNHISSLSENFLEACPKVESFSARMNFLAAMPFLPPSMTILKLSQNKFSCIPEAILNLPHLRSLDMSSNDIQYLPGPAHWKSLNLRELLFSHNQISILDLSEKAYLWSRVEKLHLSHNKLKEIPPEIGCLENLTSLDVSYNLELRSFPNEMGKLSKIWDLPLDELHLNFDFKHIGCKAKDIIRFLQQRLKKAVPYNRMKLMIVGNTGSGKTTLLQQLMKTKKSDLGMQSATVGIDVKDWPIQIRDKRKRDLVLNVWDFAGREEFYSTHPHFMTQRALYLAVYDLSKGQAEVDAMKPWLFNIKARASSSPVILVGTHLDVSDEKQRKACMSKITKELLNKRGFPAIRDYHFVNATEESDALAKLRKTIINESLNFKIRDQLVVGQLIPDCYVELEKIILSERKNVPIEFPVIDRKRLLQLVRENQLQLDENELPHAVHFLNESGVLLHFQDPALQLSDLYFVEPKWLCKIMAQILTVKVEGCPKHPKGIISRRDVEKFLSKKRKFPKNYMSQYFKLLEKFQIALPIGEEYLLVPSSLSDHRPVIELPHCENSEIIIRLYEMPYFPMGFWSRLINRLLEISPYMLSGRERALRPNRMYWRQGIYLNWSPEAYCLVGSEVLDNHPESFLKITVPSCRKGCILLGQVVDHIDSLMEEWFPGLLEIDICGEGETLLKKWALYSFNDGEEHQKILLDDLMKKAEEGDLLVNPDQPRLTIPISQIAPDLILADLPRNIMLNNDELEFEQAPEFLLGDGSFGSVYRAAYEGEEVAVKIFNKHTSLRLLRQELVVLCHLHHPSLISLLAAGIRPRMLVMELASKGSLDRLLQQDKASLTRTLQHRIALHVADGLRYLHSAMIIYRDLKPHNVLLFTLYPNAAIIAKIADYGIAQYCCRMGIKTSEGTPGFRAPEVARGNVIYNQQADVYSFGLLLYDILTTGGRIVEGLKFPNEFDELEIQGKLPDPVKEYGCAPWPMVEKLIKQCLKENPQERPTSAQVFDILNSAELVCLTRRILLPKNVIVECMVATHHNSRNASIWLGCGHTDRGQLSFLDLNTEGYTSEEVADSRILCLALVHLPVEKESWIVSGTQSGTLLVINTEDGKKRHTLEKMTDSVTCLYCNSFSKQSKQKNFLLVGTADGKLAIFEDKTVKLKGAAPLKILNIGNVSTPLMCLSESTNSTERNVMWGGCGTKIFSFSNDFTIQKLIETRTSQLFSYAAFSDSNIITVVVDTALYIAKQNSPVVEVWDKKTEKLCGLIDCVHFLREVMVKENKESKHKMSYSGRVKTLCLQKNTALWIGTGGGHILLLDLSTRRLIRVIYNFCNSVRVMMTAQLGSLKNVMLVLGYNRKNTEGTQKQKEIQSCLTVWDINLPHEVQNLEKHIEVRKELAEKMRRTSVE

minipig [6] = assay: 28-day minipig repeat exposure study: toxicology; assay type: in vivo; conditions: topical solution daily for 28 days, 0, 40, 80 and 160 mg/day
Outline: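 GLP repeat-dose dermal study in minipigs. Topical solution given daily for 28 days at 0, 40, 80 and 160 mg/day. Left on skin 20–22 h each day, then the site was wiped clean with a moist towel. Dermal tolerability and toxicokinetics assessed.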

CYP2C8 = CYP2C8 (Homo sapiens, UniProt P10632); assay: Cytochrome P450 phenotyping; assay type: in vitro ADME; conditions: recombinant human CYP2C8; with NADPH; 60 minutes; n = 1
Outline: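 Recombinant human CYPs prepared at CYP1A2 200 nM, CYP2B6/2C8 250 nM, CYP2C9 100 nM, CYP2D6 50 nM. Test compound added as 2 μM DMSO dosing solution on ice. Plate prewarmed, then 8 mM NADPH solution or blank buffer added. Incubation 60 min (1A2, 2B6, 2C8) or 30 min (2C9, 2D6). Stopped with acetonitrile plus internal standard; supernatant by LC-MS/MS; n = 1.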

Jak1/3 = assay: IC50 of ATI-1777 for inhibiting Jak1/3 used as plasma reference level; conditions: reference level for plasma concentrations; assay not described
BTK = BTK (Homo sapiens, UniProt Q06187); assay: IC50 for kinases of potential cross-over; assay type: biochemical
BTK, sequence (Q06187 whole entry, the tested form may be a part): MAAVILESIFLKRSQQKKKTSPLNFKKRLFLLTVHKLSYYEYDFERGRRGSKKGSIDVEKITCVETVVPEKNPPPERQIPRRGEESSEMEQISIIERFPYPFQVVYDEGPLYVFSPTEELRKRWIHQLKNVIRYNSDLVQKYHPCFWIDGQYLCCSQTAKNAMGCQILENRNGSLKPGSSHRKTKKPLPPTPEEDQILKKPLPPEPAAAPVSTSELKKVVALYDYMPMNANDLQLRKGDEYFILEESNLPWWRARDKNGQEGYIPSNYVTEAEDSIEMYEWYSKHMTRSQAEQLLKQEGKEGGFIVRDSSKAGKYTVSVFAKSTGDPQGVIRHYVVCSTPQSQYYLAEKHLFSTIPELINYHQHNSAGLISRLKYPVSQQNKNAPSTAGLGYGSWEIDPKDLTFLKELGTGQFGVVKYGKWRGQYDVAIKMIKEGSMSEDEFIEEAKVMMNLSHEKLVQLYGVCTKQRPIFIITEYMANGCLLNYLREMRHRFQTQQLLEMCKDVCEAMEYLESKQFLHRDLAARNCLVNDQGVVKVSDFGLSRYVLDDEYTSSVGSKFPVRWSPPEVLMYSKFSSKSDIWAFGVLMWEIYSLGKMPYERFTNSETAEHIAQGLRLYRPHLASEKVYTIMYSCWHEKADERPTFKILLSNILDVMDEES

TYK2 = TYK2 (Homo sapiens, UniProt P29597); assay: Inhibition of catalytic domain activity, TYK2; assay type: biochemical
TYK2, sequence (P29597 897-1176 limits assumed): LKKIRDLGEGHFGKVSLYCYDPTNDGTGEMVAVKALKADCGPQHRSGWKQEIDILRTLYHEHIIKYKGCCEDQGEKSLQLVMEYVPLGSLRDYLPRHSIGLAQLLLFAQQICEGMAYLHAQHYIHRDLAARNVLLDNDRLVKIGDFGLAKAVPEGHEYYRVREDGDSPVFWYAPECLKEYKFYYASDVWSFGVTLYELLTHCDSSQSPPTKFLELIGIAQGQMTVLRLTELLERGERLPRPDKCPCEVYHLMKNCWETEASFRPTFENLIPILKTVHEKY
Outline: (§3)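 Z′-LYTE biochemical kinase assay run by the vendor per manufacturer's protocol. Each kinase plate carried 0%/100% phosphorylation and 0%/100% inhibition controls. Development-reaction and compound-fluorescence interference controls at each compound concentration. n = 1 per kinase.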

MARK1 = MARK1 (Homo sapiens, UniProt Q9P0L2); assay: IC50 for kinases of potential cross-over; assay type: biochemical
Jak2/TYK2 = assay: Inhibition of IL-12-induced STAT phosphorylation in PBMCs; assay type: cell-based, human
Outline: as §2

[7] = Metabolic stability in liver microsomes; assay type: in vitro ADME; conditions: monkey
Outline: as §1

Jak1 = Jak1 (Homo sapiens, UniProt P23458); assay: Inhibition of catalytic domain activity, Jak1; assay type: biochemical
Jak1, sequence (P23458 875-1153 limits assumed): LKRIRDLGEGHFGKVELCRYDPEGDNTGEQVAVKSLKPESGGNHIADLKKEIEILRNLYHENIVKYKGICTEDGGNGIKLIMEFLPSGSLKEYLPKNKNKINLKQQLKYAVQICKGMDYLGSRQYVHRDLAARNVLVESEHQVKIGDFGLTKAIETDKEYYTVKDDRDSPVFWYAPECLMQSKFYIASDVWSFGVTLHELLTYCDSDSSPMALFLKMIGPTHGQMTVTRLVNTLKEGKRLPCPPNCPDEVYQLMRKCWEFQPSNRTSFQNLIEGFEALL
Outline: as §3

CYP2C19 = CYP2C19 (Homo sapiens, UniProt P33261); assay: Cytochrome P450 phenotyping; assay type: in vitro ADME; conditions: recombinant human CYP2C19; with NADPH; 60 minutes; n = 1
KDR (VEGFR2) = KDR (VEGFR2) (Homo sapiens, UniProt P35968); assay: IC50 for kinases of potential cross-over; assay type: biochemical
[8] = Phase 2a study ATI-1777-AD-201: plasma pharmacokinetics; assay type: in vivo, human
Outline: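 Participants with moderate/severe AD applied 2% topical solution twice daily for 4 weeks. Plasma test compound measured by sparse sampling, 8 samples per participant. Concentrations expressed relative to the Jak1/3 IC50.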

Jak2 = Jak2 (Homo sapiens, UniProt O60674); assay: Inhibition of catalytic domain activity, Jak2; assay type: biochemical
Jak2, sequence (O60674 849-1124 limits assumed): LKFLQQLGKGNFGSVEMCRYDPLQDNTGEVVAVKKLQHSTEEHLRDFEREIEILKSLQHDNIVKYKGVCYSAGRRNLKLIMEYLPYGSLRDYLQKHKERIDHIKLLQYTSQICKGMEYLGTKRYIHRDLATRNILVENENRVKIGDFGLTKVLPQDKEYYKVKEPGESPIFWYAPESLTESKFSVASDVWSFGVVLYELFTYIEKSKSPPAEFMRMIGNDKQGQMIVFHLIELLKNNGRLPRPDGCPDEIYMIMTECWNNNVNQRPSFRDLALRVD
Outline: as §3

[9] = day 28, 2% topical solution twice daily, n = 23

CCOC(=O)c1cnc2[nH]ccc2c1N[C@@H]1CCCN(C(=O)CC#N)C1 [ATI-1777, ethyl (R)-4-((1-(2-cyanoacetyl)piperidin-3-yl)amino)-1H-pyrrolo[2,3-b]pyridine-5-carboxylate]
CLint scaled [1]: 198 mL/min/kg
microsomal CLint [1]: 46 µL/min/mg
half-life ([1]; T1/2, Study 1, n = 1): 17.4 min
half-life ([1]; T1/2, Study 2, n = 1): 30 min
clinical observations and clinical pathology parameters (minipig [2]): no adverse clinical observations or changes in clinical pathology parameters
IC50 (Jak1/2): 97 ± 34 nM
least squared means change from baseline of PP-NRS score ([3]; SE = 0.548, P = .060 vs vehicle): −2.92
BSA affected by AD, change from baseline ([3]; day 8): −1.55%
BSA affected by AD, change from baseline ([3]; day 15): −3.33%
participants achieving a 50% reduction in mEASI [3, 9]: 91.3%
participants achieving a 75% reduction in mEASI [3, 9]: 65.2%
BSA affected by AD, change from baseline ([3]; day 28, P < .001 vs vehicle): −5.59%
percentage reduction from baseline in mEASI score ([3]; day 28, mixed model for repeated measures without imputation, SE = 5.943): 78.46%
participants achieving an IGA score of 0 or 1 with ≥2 point improvement ([3]; end of treatment period (day 28), P = .131 vs vehicle, n = 23): 39.1%
CLint scaled [4]: 365 mL/min/kg
microsomal CLint [4]: 295 µL/min/mg
half-life ([4]; T1/2, Study 1, n = 1): 2.85 min
half-life ([4]; T1/2, Study 2, n = 1): 5 min
IC50 (MKNK1/MNK1): 584 nM
Fold Selectivity (MKNK1/MNK1; MKNK1/MNK1 vs Jak1 (= 1)): 389 fold
CLint scaled [5]: 3280 mL/min/kg
half-life [5]: 1.66 min
IC50 (TXK): 351 nM
Fold Selectivity (TXK; TXK vs Jak1 (= 1)): 234 fold
IC50 (LRRK2): 48 nM
Fold Selectivity (LRRK2; LRRK2 vs Jak1 (= 1)): 32 fold
ATI-1777–related effects / adverse effects (minipig [6]): No ATI-1777–related effects were noted at any dose; also recorded: did not present any adverse effects
Percentage Remaining (CYP2C8): 41.2%
IC50 of ATI-1777 for inhibiting Jak1/3 (Jak1/3): 0.045 µg/mL
IC50 (BTK): 210 nM
Fold Selectivity (BTK; BTK vs Jak1 (= 1)): 140 fold
IC50 (TYK2): 19 nM
IC50 (MARK1): 1250 nM
Fold Selectivity (MARK1; MARK1 vs Jak1 (= 1)): 833 fold
IC50 (Jak2/TYK2; Homo sapiens, PBMC, read-out: IC50 Mean ± SD): 898 ± 178 nM
Fold Jak1/3 (Jak2/TYK2; IL-12, Jak2/TYK2 vs Jak1/3): 47.3 fold
CLint scaled [7]: 939 mL/min/kg
microsomal CLint [7]: 264 µL/min/mg
half-life ([7]; T1/2, Study 1, n = 1): 2.16 min
half-life ([7]; T1/2, Study 2, n = 1): 5 min
IC50 (Jak1): 1.5 nM
Fold Selectivity (Jak1; Jak1 reference line of Table 2): 1 fold
Percentage Remaining (CYP2C19): 75.5%
IC50 (KDR (VEGFR2)): 127 nM
Fold Selectivity (KDR (VEGFR2); KDR (VEGFR2) vs Jak1 (= 1)): 85 fold
all plasma concentrations relative to IC50 for Jak1/3 ([8]; IC50 45 ng/ml): less than half of the IC50
plasma concentrations relative to inhibitory concentrations for Jak1/2 ([8]; all plasma concentrations): below IC10
mean plasma concentration as percentage of the IC50 for Jak1/3 ([8]; each timepoint, IC50 45 ng/ml): < 5%
participants with samples with concentrations >10% of the IC50 for Jak1/3 ([8]; in vivo): Three
IC50 (Jak2): 7.1 nM
